{
  "source": "ChEMBL document CHEMBL2046430",
  "about": "“Synthesis, biological evaluation and molecular docking studies of 3-(1,3-diphenyl-1H-pyrazol-4-yl)-N-phenylacrylamide derivatives as inhibitors of HDAC activity” (Bioorg Med Chem, 2012)",
  "key": {"HCT-116": {"tested_on": "HCT-116", "assay": "Antiproliferative activity against human HCT116 cells after 48 hrs by MTT assay", "type": "functional, cell-based", "settings": "HCT-116, 48 h", "how_it_was_run": "(§1)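 Cells grown to log phase in RPMI 1640 + 10% FBS, seeded at 2 × 10^4 cells/mL (100 µL/well) and preincubated 24 h at 37 °C, 5% CO2. Compounds added at preset concentrations; MS275 as positive reference. After 48 h exposure, MTT (2.5 mg/mL in PBS) for 4 h, then SDS–isobutanol–HCl solubilization overnight at 37 °C; OD 570 nm. Triplicate wells per concentration, assays repeated ≥3 times; IC50 reported.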"}, "A549": {"tested_on": "A549", "assay": "Antiproliferative activity against human A549 cells after 48 hrs by MTT assay", "type": "functional, cell-based", "settings": "A549, 48 h", "how_it_was_run": "as §1"}, "Histone deacetylase 1": {"target": "Histone deacetylase 1 (Homo sapiens, UniProt Q13547)", "sequence (Q13547 whole entry)": "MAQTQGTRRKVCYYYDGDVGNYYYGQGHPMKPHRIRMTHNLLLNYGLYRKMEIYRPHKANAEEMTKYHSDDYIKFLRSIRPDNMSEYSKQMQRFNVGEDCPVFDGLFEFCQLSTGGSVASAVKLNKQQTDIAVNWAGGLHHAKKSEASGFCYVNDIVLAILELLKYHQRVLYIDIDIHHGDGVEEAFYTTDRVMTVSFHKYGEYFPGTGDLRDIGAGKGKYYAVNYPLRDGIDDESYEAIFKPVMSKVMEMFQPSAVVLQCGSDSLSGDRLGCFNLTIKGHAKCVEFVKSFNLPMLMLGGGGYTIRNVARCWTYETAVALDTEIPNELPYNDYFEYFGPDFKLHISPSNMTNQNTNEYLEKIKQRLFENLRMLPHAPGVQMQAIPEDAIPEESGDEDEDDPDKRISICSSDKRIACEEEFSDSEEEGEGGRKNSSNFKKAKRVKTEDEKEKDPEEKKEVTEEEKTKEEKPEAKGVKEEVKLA", "assay": "Inhibition of HDAC1 in human HeLa cell lysate using KI-104 as substrate after 40 mins by fluorescence analysis", "type": "cell-free"}, "Histone deacetylase 2": {"target": "Histone deacetylase 2 (Homo sapiens, UniProt Q92769)", "sequence (Q92769 whole entry)": "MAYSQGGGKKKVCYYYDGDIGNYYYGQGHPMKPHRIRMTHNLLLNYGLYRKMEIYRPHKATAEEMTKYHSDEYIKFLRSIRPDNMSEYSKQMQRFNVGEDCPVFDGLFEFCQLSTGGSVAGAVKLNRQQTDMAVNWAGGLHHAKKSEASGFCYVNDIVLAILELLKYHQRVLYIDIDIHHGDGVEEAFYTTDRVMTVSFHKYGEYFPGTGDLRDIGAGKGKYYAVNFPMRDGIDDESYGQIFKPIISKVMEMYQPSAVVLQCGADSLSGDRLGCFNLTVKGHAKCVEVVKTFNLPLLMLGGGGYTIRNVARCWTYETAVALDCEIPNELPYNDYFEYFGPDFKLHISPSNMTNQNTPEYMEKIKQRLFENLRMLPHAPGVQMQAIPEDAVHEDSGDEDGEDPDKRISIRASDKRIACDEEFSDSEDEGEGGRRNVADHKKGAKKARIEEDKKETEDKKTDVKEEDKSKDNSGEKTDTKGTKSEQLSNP", "assay": "Inhibition of HDAC2 in human HeLa cell lysate using KI-104 as substrate after 40 mins by fluorescence analysis", "type": "cell-free"}, "[1]": {"target": "Histone deacetylase (Homo sapiens) (UniProt Q13547+O15379+Q9UBN7+Q92769+Q9UQL6+Q8WUI4+Q9BY41+Q96DB2+P56524+Q9UKV0+Q969S8)", "settings": "HCT-116, 0.1 to 0.8 uM"}},
  "note": "The source made the active and inactive calls. The calls are words filed in the database; no cut-off is given here.",
  "data": [
    {"smiles": "O=C(/C=C\\c1cn(-c2ccccc2)nc1-c1ccc(Br)cc1)Nc1ccc(Cl)cc1", "values": [
      {"measurement": "IC50", "setting": "HCT-116", "result": 8.37, "unit": "µM"},
      {"measurement": "IC50", "setting": "A549", "result": 15.8, "unit": "µM"},
      {"measurement": "IC50", "setting": "Histone deacetylase 1", "result": 2.98, "unit": "µM"},
      {"measurement": "IC50", "setting": "Histone deacetylase 2", "result": 4.99, "unit": "µM"}
    ]},
    {"smiles": "COc1ccc(-c2nn(-c3ccccc3)cc2/C=C\\C(=O)Nc2ccc(Cl)cc2)cc1", "values": [
      {"measurement": "IC50", "setting": "HCT-116", "result": 1.56, "unit": "µM"},
      {"measurement": "IC50", "setting": "A549", "result": 8.04, "unit": "µM"},
      {"measurement": "IC50", "setting": "Histone deacetylase 1", "result": 1.09, "unit": "µM"},
      {"measurement": "IC50", "setting": "Histone deacetylase 2", "result": 2.36, "unit": "µM"}
    ]},
    {"smiles": "Cc1ccc(-c2nn(-c3ccccc3)cc2/C=C\\C(=O)Nc2ccc(Br)cc2)cc1", "values": [
      {"measurement": "IC50", "setting": "HCT-116", "result": 7.16, "unit": "µM"},
      {"measurement": "IC50", "setting": "A549", "result": 11.8, "unit": "µM"},
      {"measurement": "IC50", "setting": "Histone deacetylase 1", "result": 3.33, "unit": "µM"},
      {"measurement": "IC50", "setting": "Histone deacetylase 2", "result": 5.02, "unit": "µM"}
    ]},
    {"smiles": "Cc1ccc(-c2nn(-c3ccccc3)cc2/C=C\\C(=O)Nc2ccccc2)cc1", "values": [
      {"measurement": "IC50", "setting": "HCT-116", "result": 10.4, "unit": "µM"},
      {"measurement": "IC50", "setting": "A549", "result": 16.1, "unit": "µM"},
      {"measurement": "IC50", "setting": "Histone deacetylase 1", "result": 4.06, "unit": "µM"},
      {"measurement": "IC50", "setting": "Histone deacetylase 2", "result": 8.75, "unit": "µM"}
    ]},
    {"smiles": "Nc1ccccc1NC(=O)c1ccc(CNC(=O)OCc2cccnc2)cc1", "note": "[ENTINOSTAT]", "values": [
      {"measurement": "IC50", "setting": "HCT-116", "result": "< 0.1", "unit": "µM"},
      {"measurement": "IC50", "setting": "A549", "result": "< 0.1", "unit": "µM"}
    ]},
    {"smiles": "COc1ccc(NC(=O)/C=C\\c2cn(-c3ccccc3)nc2-c2ccc(C)cc2)cc1", "values": [
      {"measurement": "IC50", "setting": "HCT-116", "result": 9.81, "unit": "µM"},
      {"measurement": "IC50", "setting": "A549", "result": "> 20", "unit": "µM"},
      {"measurement": "IC50", "setting": "Histone deacetylase 1", "result": 4.05, "unit": "µM"},
      {"measurement": "IC50", "setting": "Histone deacetylase 2", "result": 6.45, "unit": "µM"}
    ]},
    {"smiles": "COc1ccc(NC(=O)/C=C\\c2cn(-c3ccccc3)nc2-c2ccc([N+](=O)[O-])cc2)cc1", "values": [
      {"measurement": "IC50", "setting": "HCT-116", "result": 1.08, "unit": "µM"},
      {"measurement": "IC50", "setting": "A549", "result": 5.17, "unit": "µM"},
      {"measurement": "IC50", "setting": "Histone deacetylase 1", "result": 1.02, "unit": "µM"},
      {"measurement": "IC50", "setting": "Histone deacetylase 2", "result": 1.15, "unit": "µM"}
    ]},
    {"smiles": "O=C(/C=C\\c1cn(-c2ccccc2)nc1-c1ccc(Br)cc1)Nc1ccc(Br)cc1", "values": [
      {"measurement": "IC50", "setting": "HCT-116", "result": 8.16, "unit": "µM"},
      {"measurement": "IC50", "setting": "A549", "result": 12.2, "unit": "µM"},
      {"measurement": "IC50", "setting": "Histone deacetylase 1", "result": 2.83, "unit": "µM"},
      {"measurement": "IC50", "setting": "Histone deacetylase 2", "result": 4.87, "unit": "µM"}
    ]},
    {"smiles": "COc1ccc(-c2nn(-c3ccccc3)cc2/C=C\\C(=O)Nc2ccccc2)cc1", "values": [
      {"measurement": "IC50", "setting": "HCT-116", "result": 2.09, "unit": "µM"},
      {"measurement": "IC50", "setting": "A549", "result": 9.85, "unit": "µM"},
      {"measurement": "IC50", "setting": "Histone deacetylase 1", "result": 1.76, "unit": "µM"},
      {"measurement": "IC50", "setting": "Histone deacetylase 2", "result": 2.67, "unit": "µM"}
    ]},
    {"smiles": "COc1ccc(NC(=O)/C=C\\c2cn(-c3ccccc3)nc2-c2ccc(OC)cc2)cc1", "values": [
      {"measurement": "IC50", "setting": "HCT-116", "result": 2.12, "unit": "µM"},
      {"measurement": "IC50", "setting": "A549", "result": 8.59, "unit": "µM"},
      {"measurement": "IC50", "setting": "Histone deacetylase 1", "result": 1.73, "unit": "µM"},
      {"measurement": "IC50", "setting": "Histone deacetylase 2", "result": 3.02, "unit": "µM"}
    ]},
    {"smiles": "O=C(/C=C\\c1cn(-c2ccccc2)nc1-c1ccc([N+](=O)[O-])cc1)Nc1ccccc1", "values": [
      {"measurement": "IC50", "setting": "HCT-116", "result": 0.85, "unit": "µM"},
      {"measurement": "IC50", "setting": "A549", "result": 5.18, "unit": "µM"},
      {"measurement": "IC50", "setting": "Histone deacetylase 1", "result": 0.92, "unit": "µM"},
      {"measurement": "IC50", "setting": "Histone deacetylase 2", "result": 1.15, "unit": "µM"}
    ]},
    {"smiles": "O=C(/C=C\\c1cn(-c2ccccc2)nc1-c1ccc([N+](=O)[O-])cc1)Nc1ccc(Cl)cc1", "values": [
      {"measurement": "IC50", "setting": "HCT-116", "result": 0.64, "unit": "µM"},
      {"measurement": "IC50", "setting": "A549", "result": 3.72, "unit": "µM"},
      {"measurement": "IC50", "setting": "Histone deacetylase 1", "result": 0.46, "unit": "µM"},
      {"measurement": "IC50", "setting": "Histone deacetylase 2", "result": 0.57, "unit": "µM"}
    ]},
    {"smiles": "Cc1ccc(-c2nn(-c3ccccc3)cc2/C=C\\C(=O)Nc2ccc(Cl)cc2)cc1", "values": [
      {"measurement": "IC50", "setting": "HCT-116", "result": 7.65, "unit": "µM"},
      {"measurement": "IC50", "setting": "A549", "result": 15.4, "unit": "µM"},
      {"measurement": "IC50", "setting": "Histone deacetylase 1", "result": 3.65, "unit": "µM"},
      {"measurement": "IC50", "setting": "Histone deacetylase 2", "result": 5.86, "unit": "µM"}
    ]},
    {"smiles": "COc1ccc(NC(=O)/C=C\\c2cn(-c3ccccc3)nc2-c2ccc(Br)cc2)cc1", "values": [
      {"measurement": "IC50", "setting": "HCT-116", "result": 9.69, "unit": "µM"},
      {"measurement": "IC50", "setting": "A549", "result": "> 20", "unit": "µM"},
      {"measurement": "IC50", "setting": "Histone deacetylase 1", "result": 3.31, "unit": "µM"},
      {"measurement": "IC50", "setting": "Histone deacetylase 2", "result": 5.35, "unit": "µM"}
    ]},
    {"smiles": "O=C(/C=C\\c1cn(-c2ccccc2)nc1-c1ccc([N+](=O)[O-])cc1)Nc1ccc(Br)cc1", "values": [
      {"measurement": "IC50", "setting": "HCT-116", "result": 0.62, "unit": "µM"},
      {"measurement": "IC50", "setting": "A549", "result": 3.71, "unit": "µM"},
      {"measurement": "IC50", "setting": "Histone deacetylase 1", "result": 0.42, "unit": "µM"},
      {"measurement": "IC50", "setting": "Histone deacetylase 2", "result": 0.55, "unit": "µM"},
      {"measurement": "inhibition", "setting": "[1]", "result": "inactive"}
    ]},
    {"smiles": "O=C(/C=C\\c1cn(-c2ccccc2)nc1-c1ccc(Br)cc1)Nc1ccccc1", "values": [
      {"measurement": "IC50", "setting": "HCT-116", "result": 10.7, "unit": "µM"},
      {"measurement": "IC50", "setting": "A549", "result": "> 20", "unit": "µM"},
      {"measurement": "IC50", "setting": "Histone deacetylase 1", "result": 3.43, "unit": "µM"},
      {"measurement": "IC50", "setting": "Histone deacetylase 2", "result": 6.52, "unit": "µM"}
    ]},
    {"smiles": "COc1ccc(-c2nn(-c3ccccc3)cc2/C=C\\C(=O)Nc2ccc(Br)cc2)cc1", "values": [
      {"measurement": "IC50", "setting": "HCT-116", "result": 1.53, "unit": "µM"},
      {"measurement": "IC50", "setting": "A549", "result": 7.47, "unit": "µM"},
      {"measurement": "IC50", "setting": "Histone deacetylase 1", "result": 1.05, "unit": "µM"},
      {"measurement": "IC50", "setting": "Histone deacetylase 2", "result": 2.17, "unit": "µM"}
    ]}
  ]
}
